Activity calls are given as the source filed them. The rule behind the calls is not given here.
Assays:
Type in all cases: functional, cell-based
[1] = tested on: HT-29; test: Cytotoxicity against human HT29 cells after 24 hrs by fluorometric microculture assay; conditions: HT-29, 24 h
[2] = tested on: HCT-116; test: Cytotoxicity against human HCT116 cells after 24 hrs by fluorometric microculture assay; conditions: HCT-116, 24 h
[3] = tested on: HeLa; test: Cytotoxicity against human HeLa cells after 24 hrs by fluorometric microculture assay
Outline: (§1)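 DLD1 grown in RPMI 1640 with 10% FBS; HeLa in IMDM with 5% FBS; both at 37 °C, 5% CO2. Cells (6 × 10^3 per well) exposed to a range of compound concentrations for 24 h at 37 °C. Medium then removed and viability read by FMCA on a fluorescence plate reader as percent of control-well fluorescence. IC50 derived; triplicate experiments.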

[4] = tested on: DLD-1; test: Cytotoxicity against human DLD1 cells after 24 hrs by fluorometric microculture assay; outline: as §1

## C/C=C(/C)C(=O)O[C@H]1[C@H](OC(C)=O)C(C)(C)C[C@H]2C3=CC[C@@H]4[C@@]5(C)CC[C@H](O[C@@H]6O[C@H](C(=O)O)[C@@H](O)[C@H](O)[C@H]6O[C@@H]6O[C@@H](C)[C@H](O)[C@@H](O)[C@H]6O)C(C)(C)[C@@H]5CC[C@@]4(C)[C@]3(C)[C@@H](O)[C@@H](O)[C@]21CO
[1]
  IC50: > 40 µg/mL
[2]
  IC50: > 40 µg/mL

## C/C=C(/C)C(=O)O[C@H]1CC(C)(C)C[C@H]2C3=CC[C@@H]4[C@@]5(C)CC[C@H](O[C@@H]6O[C@H](C(=O)O)[C@@H](O)[C@H](O[C@@H]7O[C@H](CO)[C@H](O[C@@H]8O[C@@H](C)[C@H](O)[C@@H](O)[C@H]8O)[C@H](O)[C@H]7O)[C@H]6O[C@@H]6O[C@H](CO)[C@@H](O)[C@H](O)[C@H]6O)C(C)(C)[C@@H]5CC[C@@]4(C)[C@]3(C)[C@@H](O)[C@@H](O)[C@@]12CO
[3]
  IC50: 5.5 µM
[4]
  Activity: Active

## C/C=C(/C)C(=O)O[C@H]1[C@H](O)C(C)(C)C[C@H]2C3=CC[C@@H]4[C@@]5(C)CC[C@H](O[C@@H]6O[C@H](C(=O)O)[C@@H](O)[C@H](O)[C@H]6O[C@@H]6O[C@@H](C)[C@H](O)[C@@H](O)[C@H]6O)C(C)(C)[C@@H]5CC[C@@]4(C)[C@]3(C)[C@@H](O)[C@@H](O)[C@]21COC(C)=O
[1]
  IC50: > 40 µg/mL
[2]
  IC50: > 40 µg/mL

## C/C=C(/C)C(=O)O[C@H]1CC(C)(C)C[C@H]2C3=CC[C@@H]4[C@@]5(C)CC[C@H](O[C@@H]6O[C@H](C(=O)O)[C@@H](O)[C@H](O[C@@H]7O[C@H](CO)[C@H](O[C@@H]8O[C@@H](C)[C@H](O)[C@@H](O)[C@H]8O)[C@H](O)[C@H]7O)[C@H]6O[C@@H]6O[C@H](CO)[C@@H](O)[C@H](O)[C@H]6O)C(C)(C)[C@@H]5CC[C@@]4(C)[C@]3(C)CC[C@@]12CO
[3]
  IC50: 3.8 µM
[4]
  Activity: Active

## C/C=C(/C)C(=O)O[C@H]1[C@H](O)C(C)(C)C[C@H]2C3=CC[C@@H]4[C@@]5(C)CC[C@H](O[C@@H]6O[C@H](C(=O)O)[C@@H](O)[C@H](O)[C@H]6O[C@@H]6O[C@@H](C)[C@H](O)[C@@H](O)[C@H]6O)C(C)(C)[C@@H]5CC[C@@]4(C)[C@]3(C)[C@@H](O)[C@@H](O)[C@]21CO
[1]
  IC50: > 40 µg/mL
[2]
  IC50: > 40 µg/mL

From ChEMBL document CHEMBL1149897, “Acylated triterpenoid saponins from Schima noronhae and their cell growth inhibitory activity” (J Nat Prod, 2008)
